According to article PMC2939154 (Nature, 2010):
Changes are numbered by the printed parent chain. Entries after “also recorded” stand apart in the source; their conditions may differ. Ends that are not written are not given here.

Experiments:
[1] = molecular target: T1, NRMT (Homo sapiens, UniProt Q9BV86); experiment: isothermal titration calorimetry; type: binding; conditions: ITC, 25OC, methyltransferase buffer pH 8.0
T1 sequence (Q9BV86 1-223): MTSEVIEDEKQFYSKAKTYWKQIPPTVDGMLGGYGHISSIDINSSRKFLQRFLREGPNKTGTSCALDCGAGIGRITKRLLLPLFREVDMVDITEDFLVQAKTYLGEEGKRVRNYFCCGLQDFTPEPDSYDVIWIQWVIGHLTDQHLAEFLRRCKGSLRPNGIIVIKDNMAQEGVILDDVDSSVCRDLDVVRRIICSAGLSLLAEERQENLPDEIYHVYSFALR
In short: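 Isothermal titration calorimetry of NRMT binding to peptide ligands: the wild-type RCC1 N-terminal peptide and a mutant peptide with Gln in place of Lys4. This tests whether Lys4 is needed for substrate binding. The readout is binding affinity.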

[2] = molecular target: N-terminal RCC1 methyltransferase (NRMT) (not stated (human or mouse cDNA cloned)) (UniProt Q9BV86); experiment: ITC
[3] = test system: N-terminally methylated proteins; conditions: mouse spleen and cardiac lysates, anti-me3-SPK immunoprecipitation
[4] = molecular target: T1, NRMT; experiment: in vitro methylation assay of protein substrates by NRMT, immunoblot; type: biochemical; conditions: 50mM Tris, 50mM K Acetate, pH 8.0, 100 µM SAM, 1 h at 30°C
[5] = test system: RCC1 methylation in 293LT cells; experiment: NRMT lentiviral knockdown and rescue in 293LT cells, immunoblot; type: cell-based; conditions: murine NRMT, not targeted by human shRNA
[6] = test system: SPK-RCC1; type: biochemical, human; conditions: in vitro methylation of SPK-RCC1

Molecule: H-SPKRIAKRRSPP
- ΔH (exothermic binding) [1]: -9.8 kcal/mol

Molecule: wild-type 12-residue RCC1 N-terminal peptide
- Kd [2]: 70 µM
- dH [2]: -9.8 kcal/mol

Molecule: myosin light chain 3: mouse protein identified in anti-me3-SPK immunoprecipitates
- N-terminal methylation identified by MS [3]: N-terminally methylated

B1: RCC1-His6: recombinant RCC1 with C-terminal His6 tag (protein)
chain: MSPKRIAKRRSPPADAIPKSKKVKVSHRSHSTEPGLVLTLGQGDVGQLGLGENVMERKKPALVSIPEDVVQAEAGGMHTVCLSKSGQVYSFGCNDEGALGRDTSVEGSEMVPGKVELQEKVVQVSAGDSHTAALTDDGRVFLWGSFRDNNGVIGLLEPMKKSMVPVQVQLDVPVVKVASGNDHLVMLTADGDLYTLGCGEQGQLGRVPELFANRGGRQGLERLLVPKCVMLKSRGSRGHVRFQDAFCGAYFTFAISHEGHVYGFGLSNYHQLGTPGTESCFIPQNLTSFKNSTKSWVGFSGGQHHTVCMDSEGKAYSLGRAEYGRLGLGEGAEEKSIPTLISRLPAVSSVACGASVGYAVTKDGRVFAWGMGTNYQLGTGQDEDAWSPVEMMGKQLENRVVLSVSSGGQHTVLLVKDKEQS
modifications: left off: His6, C-terminal, state not stated
- in vitro methylation (enzyme FLAG-NRMT or His6-NRMT; substrate protein) [4]: di-and trimethylates

B2: RCC1: regulator of chromosome condensation 1, Ran guanine nucleotide-exchange factor (protein, UniProt P18754 2-421, looked up)
Regulator of chromosome …: SPKRIAKRRSPPADAIPKSKKVKVSHRSHSTEPGLVLTLGQGDVGQLGLGENVMERKKPALVSIPEDVVQAEAGGMHTVCLSKSGQVYSFGCNDEGALGRDTSVEGSEMVPGKVELQEKVVQVSAGDSHTAALTDDGRVFLWGSFRDNNGVIGLLEPMKKSMVPVQVQLDVPVVKVASGNDHLVMLTADGDLYTLGCGEQGQLGRVPELFANRGGRQGLERLLVPKCVMLKSRGSRGHVRFQDAFCGAYFTFAISHEGHVYGFGLSNYHQLGTPGTESCFIPQNLTSFKNSTKSWVGFSGGQHHTVCMDSEGKAYSLGRAEYGRLGLGEGAEEKSIPTLISRLPAVSSVACGASVGYAVTKDGRVFAWGMGTNYQLGTGQDEDAWSPVEMMGKQLENRVVLSVSSGGQHTVLLVKDKEQS
- N-terminal methylation identified by MS [3]: N-terminally methylated

B3: PPK-RCC1-His6: RCC1 possessing a Pro2 residue, His6 tagged (protein, UniProt P18754 2-421, looked up, variant S2P)
Regulator of chromosome …: B2 Regulator of chromosome … with S1P
modifications: His6 tag
- in vitro methylation (enzyme FLAG-NRMT or His6-NRMT; substrate protein) [4]: dimethylates

B4: murine NRMT-FLAG: murine NRMT-FLAG, not targeted by the human shRNA (protein, UniProt Q8R2U4 1-223, looked up)
N-terminal Xaa-Pro-Lys …: MTSEVIEDEKQFYSKAKTYWKQIPPTVDGMLGGYGHISNIDLNSSRKFLQRFLREGPNKTGTSCALDCGAGIGRITKRLLLPLFRVVDMVDVTEDFLAKAKTYLGEEGKRVRNYFCCGLQDFSPEPGSYDVIWIQWVIGHLTDQHLAEFLRRCKRGLRPNGIIVIKDNMAQEGVILDDVDSSVCRDLEVVRRIIRTAGLSLLAEERQENLPDEIYHVYSFALR
modifications: FLAG tag
- RCC1 methylation levels, rescue in NRMT knockdown cells [5]: rescues RCC1 methylation levels; also recorded: RCC1 methylation was rescued

B5: FLAG-NRMT: N-terminally FLAG-tagged NRMT (protein, UniProt Q9BV86 1-223, looked up)
N-terminal Xaa-Pro-Lys …: T1 sequence (Q9BV86 1-223)
modifications: N-terminal FLAG tag
- in vitro methylation (enzyme FLAG-NRMT or His6-NRMT; substrate protein) [4]: methylates RCC1-His6

B6: NRMT(Lys169): NRMT mutant at Asn169 (protein)
chain: TSEVIEDEKQFYSKAKTYWKQIPPTVDGMLGGYGHISSIDINSSRKFLQRFLREGPNKTGTSCALDCGAGIGRITKRLLLPLFREVDMVDITEDFLVQAKTYLGEEGKRVRNYFCCGLQDFTPEPDSYDVIWIQWVIGHLTDQHLAEFLRRCKGSLRPNGIIVIKDKMAQEGVILDDVDSSVCRDLDVVRRIICSAGLSLLAEERQENLPDEIYHVYSFALR
- methylation activity of NRMT mutant [6]: no activity

B7: myosin light chain 2: mouse protein identified in anti-me3-SPK immunoprecipitates (protein, UniProt P51667 2-166, looked up)
Myosin regulatory light chain …: APKKAKKRIEGGSSNVFSMFEQTQIQEFKEAFTIMDQNRDGFIDKNDLRDTFAALGRVNVKNEEIDEMIKEAPGPINFTVFLTMFGEKLKGADPEETILNAFKVFDPEGKGSLKADYVREMLTTQAERFSKEEIDQMFAAFPPDVTGNLDYKNLVHIITHGEEKD
- N-terminal methylation identified by MS [3]: N-terminally methylated

B8: RB: tumor suppressor protein RB; endogenous, or N-terminus fused to GFP (Fig. 3g) (protein, UniProt P06400 2-928, looked up)
Retinoblastoma-associated …: PPKTPRKTAATAAAAAAEPPAPPPPPPPEEDPEQDSGPEDLPLVRLEFEETEEPDFTALCQKLKIPDHVRERAWLTWEKVSSVDGVLGGYIQKKKELWGICIFIAAVDLDEMSFTFTELQKNIEISVHKFFNLLKEIDTSTKVDNAMSRLLKKYDVLFALFSKLERTCELIYLTQPSSSISTEINSALVLKVSWITFLLAKGEVLQMEDDLVISFQLMLCVLDYFIKLSPPMLLKEPYKTAVIPINGSPRTPRRGQNRSARIAKQLENDTRIIEVLCKEHECNIDEVKNVYFKNFIPFMNSLGLVTSNGLPEVENLSKRYEEIYLKNKDLDARLFLDHDKTLQTDSIDSFETQRTPRKSNLDEEVNVIPPHTPVRTVMNTIQQLMMILNSASDQPSENLISYFNNCTVNPKESILKRVKDIGYIFKEKFAKAVGQGCVEIGSQRYKLGVRLYYRVMESMLKSEEERLSIQNFSKLLNDNIFHMSLLACALEVVMATYSRSTSQNLDSGTDLSFPWILNVLNLKAFDFYKVIESFIKAEGNLTREMIKHLERCEHRIMESLAWLSDSPLFDLIKQSKDREGPTDHLESACPLNLPLQNNHTAADMYLSPVRSPKKKGSTTRVNSTANAETQATSAFQTQKPLKSTSLSLFYKKVYRLAYLRLNTLCERLLSEHPELEHIIWTLFQHTLQNEYELMRDRHLDQIMMCSMYGICKVKNIDLKFKIIVTAYKDLPHAVQETFKRVLIKEEEYDSIIVFYNSVFMQRLKTNILQYASTRPPTLSPIPHIPRSPYKFPSSPLRIPGGNIYISPLKSPYKISEGLPTPTKMTPRSRILVSIGESFGTSEKFQKINQMVCNSDRVLKRSAEGSNPPKPLKKLRFDIEGSDEADGSKHLPGESKFQQKLAEMTSTRTRMQKQKMNDSMDTSNKEEK
- in vitro methylation (enzyme FLAG-NRMT or His6-NRMT; substrate protein) [4]: can methylate in vitro; also recorded: able to methylate

B9: kelch-like protein 31: mouse protein identified in anti-me3-SPK immunoprecipitates (protein, UniProt Q8BWA5 2-634, looked up)
Kelch-like protein 31: APKKKTIKKNKAEINEMTIIVEDSPLSKLNALNGLLEGSNSLSCVSSELTDTSYGPNLLEGLSKMRQESFLCDLVIGTKTKSFDVHKSVMASCSEYFYNILKNDPSTKRVDLNDIAPLGLATVIAYAYTGKLTLSLYTIGSIISAAVYLQIHTLVKMCSDFLIREISVENCMYVVNIAETYSLKNAKATAQKFIRDNFIEFAESEQFMKLTFEQINELLVDDDLQLPSELVAFQIAMKWLEFDQKRVKHAADLLSNIRFGTISAQDLVNYVQTVPRMMQDADCHKLLVDAMNYHLLPYHQNTLQSRRTRIRGGCRVLITVGGRPGLTEKSLSRDILYRDPENGWSKLTEMPAKSFNQCVAVMDGFLYVAGGEDQNDARNQAKHAVSNFCRYDPRFNTWIHLGSMNQKRTHFSLSVFNGLLYAVGGRNSEGSLASLECYVPSTNQWQPKAPLEVARCCHASAVADGRVIVTGGYIGSAYSRSVCAYDPALDAWQELPQLSTPRGWHCAVALGDRLYVMGGSQLGPRGERVDVLTVESFSPAARQWSFVAPLPVGVSTAGVSALHGRAYLLGGWNEGDKKYKKCIQCFNPELNEWTEDDELPEATVGVSCCTLAMPNSVSRESRASSVSSVPVSI
- N-terminal methylation identified by MS [3]: N-terminally methylated
